# Bioassay records: PubChem, The Scripps Research Institute Molecular Screening Center
# Shown are actives, neighbours in structure and some others; about 2.4% of the full set was active somewhere.
# MOR-DOR inv ag = inverse agonists of MOR-DOR heterodimerization, primary screen, cell-based, luminescence; cell-based MOR-DOR heterodimer luminescence, inverse agonism; 0.21% of 340,000 active; Mu-type opioid receptor (Homo sapiens) + Delta-type opioid receptor (Homo sapiens), …; inhibition, % at 9.3 µM; in the data active = inhibition above about 22%, passing the limit was not always enough
# MC4R ag barr = MC4R agonists recruiting beta-arrestin, primary screen, cell-based, luminescence, agonist arm of biased-ligand search; Melanocortin receptor 4 (Homo sapiens), P32245; activation, % at 8.9 µM; U2OS MC4R beta-arrestin complementation; percent of melanotan II response, DMSO zero; 0.98% of 360,000 active;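 active = activation above a per-plate cutoff, the mean activation of sample wells on that plate plus 3 SD, cut at about 8% in these data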
# HTR5A inv ctr = HTR5A inverse agonists in luminescence cell assay, primary screen, counter-screen for OPRM1-OPRD1 heterodimer inverse agonist project, full-deck HTS | 0.083% of 340,000 active | inhibition, % at 9.3 µM | HTR5A cell line, inverse agonism | AID 504634, 2011; in the data active = inhibition mostly above about 23%, no sharp cut-off; inactive = mostly below about 18%
# MC4R antagonist = MC4R antagonists of cAMP signaling, primary screen, cell-based, TR-FRET, antagonist arm of biased-ligand search; inhibition, % at 6.5 µM; MC4R-expressing cells, MTII-stimulated cAMP, LANCE TR-FRET; 0.48% of 360,000 active;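 active = inhibition above its plate's cutoff, the mean of tested wells on that plate plus 3 SD, cut at about 29% in these data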
#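 Test system: U2OS cells stably expressing human melanocortin 4 receptor (MC4R); also added: Melanotan II challenge; compound: 6.5 µM single dose; timing: 30-min compound preincubation, 1-h Melanotan II challenge, 1-h detection, room temperature; signal: Eu-cAMP/anti-cAMP TR-FRET, emission 671 nm; repeats: one well per compound, no replicates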
# HTR5A ag ctr = HTR5A agonists in luminescence cell assay, primary screen, counter-screen for OPRM1-OPRD1 heterodimer agonist project, full-deck HTS. 5-hydroxytryptamine receptor 5A (Homo sapiens), P47898. cell-based. activation, % at 9.3 µM. 0.61% of 340,000 active; in the data active = activation mostly above about 9.5%, no sharp cut-off; inactive = mostly below about 7.6%
# OPRM1-OPRD1 ag = agonists of OPRM1-OPRD1 heterodimerization, primary screen, cell-based, luminescence; Mu-type opioid receptor (Homo sapiens) + Delta-type opioid receptor (Homo sapiens), …; 0.3% of 340,000 active; cells; activation, % at 9.3 µM; in the data active = activation above about 18%
# A number is an active result; i = inactive; nt = not tested or not shown.
SMILES,MOR-DOR inv ag,MC4R ag barr,HTR5A inv ctr,MC4R antagonist,HTR5A ag ctr,OPRM1-OPRD1 ag
Cc1ccc(NC(=S)NNC(=O)Nc2ccccc2)cc1,34,i,29,i,i,i
O=C(CSc1nc(O)cc(=O)n1-c1ccc(Cl)c(Cl)c1)Nc1ccc(Cl)cc1Cl,i,i,i,i,10.4,i
CCOC(=O)c1sc(NC(=O)c2cccc(S(=O)(=O)N3CCN(C)CC3)c2)cc1C,i,i,i,i,i,i
COc1ccc(C(=O)O)cc1NC(=S)NC(=O)c1ccc(-c2ccc(Cl)cc2)o1,i,i,i,i,i,i
COc1ccc(C(C)=O)cc1CN1C(=O)C(Cc2ccccc2)ON=C1c1ncccc1C (stereo not drawn),nt,i,nt,i,nt,nt
COc1ccc(C2Cc3ccccc3C(=O)O2)cc1 (stereo not drawn),i,i,i,i,i,i
CC(=O)Nc1nnc(SCC(=O)Nc2ccc3c(c2)OCCO3)s1,i,i,i,i,i,i
Cc1cc(C(=O)CSc2nnnn2C)c(C)n1CCc1ccc(F)cc1,i,i,i,i,i,i
CCOCc1nnc(NC(=O)c2cc(OC)c(OC)cc2[N+](=O)[O-])s1,i,i,i,i,12,i
Cc1ccc(SCc2ccc(C(=O)Nc3cccc([N+](=O)[O-])c3)cc2)cc1,i,27,i,i,i,i
Cc1ccc(C(=O)O)cc1NC(=S)NC(=O)c1ccc(-c2ccc(Cl)cc2)o1,i,i,i,i,12.5,i
COC(CNC(=O)CCc1c(C)nc2c(-c3ccc(F)cc3)c(C)nn2c1C)OC,i,i,i,i,i,i
CC(C)S(=O)(=O)N1CCCC(C(=O)c2cccc(Cl)c2)C1 (stereo not drawn),i,i,i,i,i,i
COc1ccc(N(CCCN2C(=O)c3cccc4cccc(c34)C2=O)C(=O)c2cccnc2)cc1,i,11,i,i,i,i
COc1cccc(NC(=O)CSc2nnc(-c3cccs3)n2C)c1,i,i,i,i,10,i
OCCN1CCN(C2CCC(c3ccc(F)cc3)c3ccc(F)cc32)CC1 (stereo not drawn),i,9.0,i,i,i,i
OC[C@@H](O)[C@@H](O[C@@H]1O[C@H](CO)[C@H](O)[C@H](O)[C@H]1O)[C@H](O)[C@@H](O)CO,i,i,i,i,i,i
O=C(NCc1cccs1)C1CCN(S(=O)(=O)c2cccc3cccnc23)CC1,i,i,i,i,13.7,i
Cc1ccc(NS(=O)(=O)c2ccc(-n3cccn3)cc2)cc1C,i,9.4,i,i,i,i
CC(C)Oc1ccc(CNC(=O)CC(c2ccccc2)c2cc(Cl)ccc2O)cc1 (stereo not drawn),i,9.3,i,i,i,i
CCOC(=O)c1sc(NC(=O)CSc2nnnn2-c2ccccc2)nc1C,i,i,i,i,i,i
Cc1cc(C)c(S(=O)(=O)NCc2cn3c(C)csc3n2)cc1C,i,i,i,i,i,i
O=C(NNC(=S)Nc1ccccc1)Nc1ccccc1,35,i,23,i,i,i
Nc1nc(Cl)nc(N(c2ccccc2)c2ccccc2)n1,i,i,i,i,i,i
O=C(N/N=C/c1ccncc1)c1cccc(NC(=O)c2ccc(Cl)cc2)c1,i,i,i,i,i,i
Cc1cc(C(=O)CCl)c(C)n1CCc1ccc(Cl)cc1,i,i,i,i,17,19
CNC(=S)N/N=C/c1ccco1,i,i,i,i,i,i
Cc1ccc(NC(=O)c2ccc(C#CC3(O)CCCCC3)cc2)cc1C,i,9.0,i,i,i,i
CC(Oc1ccc(F)cc1)C(=O)Nc1ccccc1N1CCCCC1 (stereo not drawn),i,i,i,i,i,i
